Laboratory results from ChEMBL document CHEMBL1156157, “1,7-Disubstituted oxyindoles are potent and selective EP(3) receptor antagonists” (Bioorg Med Chem Lett, 2010).

Key:
[1] = molecular target: T1, Prostaglandin E2 receptor EP3 subtype (Homo sapiens, UniProt P43115); test: Displacement of [3H]PGE2 from human EP3 receptor in presence of 10% human serum
T1 sequence (P43115 whole entry): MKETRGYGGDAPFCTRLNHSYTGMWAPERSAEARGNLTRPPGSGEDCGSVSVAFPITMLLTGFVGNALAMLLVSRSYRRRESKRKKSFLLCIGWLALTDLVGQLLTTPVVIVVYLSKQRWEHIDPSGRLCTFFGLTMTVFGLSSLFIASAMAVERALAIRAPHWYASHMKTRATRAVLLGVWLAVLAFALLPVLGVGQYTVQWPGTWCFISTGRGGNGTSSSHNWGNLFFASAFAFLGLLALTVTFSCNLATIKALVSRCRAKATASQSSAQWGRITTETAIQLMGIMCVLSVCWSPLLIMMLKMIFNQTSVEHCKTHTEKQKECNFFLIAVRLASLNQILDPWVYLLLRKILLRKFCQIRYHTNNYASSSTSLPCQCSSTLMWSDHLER

[2] = Metabolic stability in human liver microsomes assessed as parent compound remaining after 30 mins; format: ADME, Microsome; conditions: read-out: Stability
Summary of the method: (§1)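 Compounds incubated with liver microsomes from human, rat, mouse, dog or monkey. Read-out is percent parent compound remaining at 30 min of incubation.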

[3] = Metabolic stability in rat liver microsomes assessed as parent compound remaining after 30 mins; format: ADME, Microsome; conditions: read-out: Stability; summary of the method: as §1
[4] = Metabolic stability in mouse liver microsomes assessed as parent compound remaining after 30 mins; format: ADME, Microsome; conditions: read-out: Stability; summary of the method: as §1
[5] = molecular target: T1, Prostaglandin E2 receptor EP3 subtype; test: Displacement of [3H]PGE2 from human EP3 receptor in buffer
[6] = molecular target: T2, Cytochrome P450 3A4 (Homo sapiens, UniProt P08684); test: Inhibition of human CYP3A4 using 7-benzyloxy-4-trifluoromethylcoumarin as substrate; format: ADME
Summary of the method: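 Inhibition of human CYP3A4 with 7-benzyloxy-4-trifluoromethylcoumarin (BFC) as substrate. Values given as IC50.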

[7] = species on record: Rattus norvegicus; test: Antithrombotic activity in rat assessed as platelet aggregation; format: functional
Summary of the method: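 Functional EP3 antagonism measured in a rat platelet aggregation assay. Values reported as EC50 in nM.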

[8] = molecular target: T1, Prostaglandin E2 receptor EP3 subtype; test: Partial displacement of [3H]PGE2 from human EP3 receptor in presence of 10% human serum
[9] = Metabolic stability in monkey liver microsomes assessed as parent compound remaining after 30 mins; format: ADME, Macaca mulatta, Microsome; conditions: rhesus monkey, read-out: Stability; summary of the method: as §1
[10] = Metabolic stability in dog liver microsomes assessed as parent compound remaining after 30 mins; format: ADME, Canis lupus familiaris, Microsome; conditions: read-out: Stability; summary of the method: as §1
[11] = assessed as parent compound remaining after 30 mins; conditions: read-out: Stability
[12] = molecular target: Prostaglandin E2 receptor EP4 subtype (Homo sapiens, UniProt P35408); test: Binding affinity to human EP4 receptor by radioligand displacement assay
Summary of the method: (§2)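 Radioligand displacement assays on a human prostanoid receptor panel (EP2, EP4, FP, IP). IC50 values reported in µM.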

[13] = molecular target: T2, Cytochrome P450 3A4; test: Inhibition of human CYP3A4 using dibenzylfluorescein as substrate; format: ADME
Summary of the method: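 Inhibition of human CYP3A4 with dibenzylfluorescein (DBF) as substrate. Values given as IC50.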

[14] = molecular target: Cytochrome P450 2C9 (Homo sapiens, UniProt P11712); test: Inhibition of human CYP2C9; format: ADME
[15] = molecular target: Prostacyclin receptor (Homo sapiens, UniProt P43119); test: Binding affinity to human IP receptor by radioligand displacement assay; summary of the method: as §2
[16] = molecular target: Prostaglandin F2-alpha receptor (Homo sapiens, UniProt P43088); test: Binding affinity to human FP receptor by radioligand displacement assay; summary of the method: as §2
[17] = molecular target: Cytochrome P450 2D6 (Homo sapiens, UniProt P10635); test: Inhibition of human CYP2D6; format: ADME
[18] = molecular target: T3, Cytochrome P450 1A2 (Homo sapiens, UniProt P05177); test: Inhibition of human CYP1A2; format: ADME
T3 sequence (P05177 whole entry): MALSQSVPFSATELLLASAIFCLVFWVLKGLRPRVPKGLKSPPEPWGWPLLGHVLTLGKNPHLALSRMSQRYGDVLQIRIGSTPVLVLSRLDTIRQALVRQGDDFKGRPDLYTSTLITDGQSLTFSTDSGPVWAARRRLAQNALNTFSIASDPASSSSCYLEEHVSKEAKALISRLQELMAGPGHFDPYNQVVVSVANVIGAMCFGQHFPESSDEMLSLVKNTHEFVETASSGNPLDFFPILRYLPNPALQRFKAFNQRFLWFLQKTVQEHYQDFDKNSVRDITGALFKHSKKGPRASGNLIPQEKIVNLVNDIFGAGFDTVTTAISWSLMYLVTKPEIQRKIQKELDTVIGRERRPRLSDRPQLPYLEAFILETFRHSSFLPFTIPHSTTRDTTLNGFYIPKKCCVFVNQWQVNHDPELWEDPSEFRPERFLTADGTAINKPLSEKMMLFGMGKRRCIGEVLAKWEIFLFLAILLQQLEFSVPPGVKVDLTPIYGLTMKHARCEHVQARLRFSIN

[19] = molecular target: Prostaglandin E2 receptor EP2 subtype (Homo sapiens, UniProt P43116); test: Binding affinity to human EP2 receptor by radioligand displacement assay; summary of the method: as §2
[20] = Half life in mouse at 6 mg/kg, iv; format: ADME, organism-based; parameters: dose 6 mg/kg, route intravenous; conditions: in vivo
Summary of the method: (§3)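 Single iv dose of 6 mg/kg given to mouse and to rat. Half-life in hours derived from the plasma pharmacokinetic parameters, alongside predicted clearance and steady-state volume of distribution.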

[21] = Half life in rat at 6 mg/kg, iv; format: ADME, organism-based; parameters: dose 6 mg/kg, route intravenous; conditions: in vivo; summary of the method: as §3

Prostaglandin E2 receptor EP2 subtype, sequence (P43116 whole entry): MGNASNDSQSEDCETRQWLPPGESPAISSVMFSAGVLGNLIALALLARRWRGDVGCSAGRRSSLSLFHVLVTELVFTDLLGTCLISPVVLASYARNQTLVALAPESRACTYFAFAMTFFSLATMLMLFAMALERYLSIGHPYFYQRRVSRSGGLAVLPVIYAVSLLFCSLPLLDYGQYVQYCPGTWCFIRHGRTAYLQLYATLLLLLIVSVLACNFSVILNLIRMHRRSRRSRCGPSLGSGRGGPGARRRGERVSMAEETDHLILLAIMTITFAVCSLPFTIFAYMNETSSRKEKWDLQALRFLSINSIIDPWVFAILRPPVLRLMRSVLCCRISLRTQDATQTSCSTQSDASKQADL
Prostaglandin F2-alpha receptor, sequence (P43088 whole entry): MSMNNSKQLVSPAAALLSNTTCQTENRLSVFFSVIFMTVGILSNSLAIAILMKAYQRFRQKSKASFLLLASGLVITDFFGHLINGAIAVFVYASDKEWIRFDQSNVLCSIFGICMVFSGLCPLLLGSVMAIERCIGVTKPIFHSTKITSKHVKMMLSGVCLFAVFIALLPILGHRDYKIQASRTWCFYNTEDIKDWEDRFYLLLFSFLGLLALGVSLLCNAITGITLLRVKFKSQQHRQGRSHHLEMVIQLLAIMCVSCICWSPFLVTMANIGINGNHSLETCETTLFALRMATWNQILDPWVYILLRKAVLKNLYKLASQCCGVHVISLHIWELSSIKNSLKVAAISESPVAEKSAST
Cytochrome P450 2C9, sequence (P11712 whole entry): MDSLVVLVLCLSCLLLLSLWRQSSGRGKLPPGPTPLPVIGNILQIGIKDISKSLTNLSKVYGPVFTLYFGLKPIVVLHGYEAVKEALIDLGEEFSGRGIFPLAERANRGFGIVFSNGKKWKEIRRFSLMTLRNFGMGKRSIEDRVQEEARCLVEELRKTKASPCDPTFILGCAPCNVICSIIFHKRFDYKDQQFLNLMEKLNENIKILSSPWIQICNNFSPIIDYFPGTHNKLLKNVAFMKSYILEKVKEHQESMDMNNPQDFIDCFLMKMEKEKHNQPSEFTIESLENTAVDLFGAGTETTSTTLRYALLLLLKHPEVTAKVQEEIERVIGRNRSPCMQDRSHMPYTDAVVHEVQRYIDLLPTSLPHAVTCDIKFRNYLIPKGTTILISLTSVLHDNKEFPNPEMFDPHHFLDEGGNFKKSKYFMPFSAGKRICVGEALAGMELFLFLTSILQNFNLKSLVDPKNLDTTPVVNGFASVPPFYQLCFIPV
T2 sequence (P08684 whole entry): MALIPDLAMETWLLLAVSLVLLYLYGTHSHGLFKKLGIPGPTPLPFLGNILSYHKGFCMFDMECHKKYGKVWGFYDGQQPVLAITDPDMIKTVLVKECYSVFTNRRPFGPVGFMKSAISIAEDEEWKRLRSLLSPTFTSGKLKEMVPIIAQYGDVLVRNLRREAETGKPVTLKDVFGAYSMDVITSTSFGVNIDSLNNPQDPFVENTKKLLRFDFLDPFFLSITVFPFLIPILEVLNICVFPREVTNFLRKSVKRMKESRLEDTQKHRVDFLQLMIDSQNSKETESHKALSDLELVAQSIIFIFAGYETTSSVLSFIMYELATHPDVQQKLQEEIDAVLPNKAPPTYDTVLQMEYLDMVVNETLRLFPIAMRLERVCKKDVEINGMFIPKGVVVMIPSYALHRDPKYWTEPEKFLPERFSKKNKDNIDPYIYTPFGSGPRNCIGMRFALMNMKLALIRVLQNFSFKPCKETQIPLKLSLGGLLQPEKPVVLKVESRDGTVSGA
Prostaglandin E2 receptor EP4 subtype, sequence (P35408 whole entry): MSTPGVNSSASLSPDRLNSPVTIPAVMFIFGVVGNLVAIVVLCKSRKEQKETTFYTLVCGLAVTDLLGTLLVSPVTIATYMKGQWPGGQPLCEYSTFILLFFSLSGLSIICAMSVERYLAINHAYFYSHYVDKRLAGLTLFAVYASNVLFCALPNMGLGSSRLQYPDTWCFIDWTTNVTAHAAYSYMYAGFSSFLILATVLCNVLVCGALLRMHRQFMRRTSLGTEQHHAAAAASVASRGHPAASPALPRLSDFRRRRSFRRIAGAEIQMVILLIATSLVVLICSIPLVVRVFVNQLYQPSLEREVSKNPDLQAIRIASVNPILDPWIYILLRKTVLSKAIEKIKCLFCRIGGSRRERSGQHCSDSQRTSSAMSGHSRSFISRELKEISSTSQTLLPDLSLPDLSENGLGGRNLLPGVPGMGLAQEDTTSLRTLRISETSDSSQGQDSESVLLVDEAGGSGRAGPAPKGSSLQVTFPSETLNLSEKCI
Prostacyclin receptor, sequence (P43119 whole entry): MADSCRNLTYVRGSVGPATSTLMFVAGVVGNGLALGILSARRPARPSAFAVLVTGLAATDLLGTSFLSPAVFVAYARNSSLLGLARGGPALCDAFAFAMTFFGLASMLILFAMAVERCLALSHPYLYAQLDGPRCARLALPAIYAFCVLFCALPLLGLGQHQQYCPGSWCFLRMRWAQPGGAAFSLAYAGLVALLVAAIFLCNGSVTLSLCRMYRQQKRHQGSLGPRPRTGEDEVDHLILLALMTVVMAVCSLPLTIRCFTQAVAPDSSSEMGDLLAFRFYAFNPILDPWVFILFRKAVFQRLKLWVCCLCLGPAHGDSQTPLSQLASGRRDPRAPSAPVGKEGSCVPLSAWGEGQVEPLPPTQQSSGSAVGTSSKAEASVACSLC
Cytochrome P450 2D6, sequence (P10635 whole entry): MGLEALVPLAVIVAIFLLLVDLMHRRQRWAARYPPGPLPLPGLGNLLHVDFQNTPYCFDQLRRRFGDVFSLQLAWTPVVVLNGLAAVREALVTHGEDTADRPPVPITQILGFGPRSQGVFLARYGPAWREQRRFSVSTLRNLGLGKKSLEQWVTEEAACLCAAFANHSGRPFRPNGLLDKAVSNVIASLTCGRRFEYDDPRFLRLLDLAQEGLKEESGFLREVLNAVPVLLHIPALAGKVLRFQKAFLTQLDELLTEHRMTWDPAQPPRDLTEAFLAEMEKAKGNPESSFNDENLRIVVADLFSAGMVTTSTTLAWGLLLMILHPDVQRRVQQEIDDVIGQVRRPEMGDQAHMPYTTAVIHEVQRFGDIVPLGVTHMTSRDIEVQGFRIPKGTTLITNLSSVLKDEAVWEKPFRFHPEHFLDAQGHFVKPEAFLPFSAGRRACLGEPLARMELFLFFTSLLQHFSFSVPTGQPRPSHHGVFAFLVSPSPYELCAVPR

SMILES | IC50 [1] [nM] | remaining at 0.5 h [2] [%] | remaining at 0.5 h [3] [%] | remaining at 0.5 h [4] [%] | IC50 [5] [nM] | inhibition (INH) [6] | IC50 [7] [nM] | further results
O=C(/C=C/c1cccc2c1N(Cc1ccc(F)c(F)c1)C(=O)C2(CO)CO)NS(=O)(=O)c1ccc(F)c(F)c1 |  |  |  |  | 45.4 |  |  | IC50 [8]: Active
O=C(/C=C/c1cccc2c1N(Cc1ccc(Cl)cc1Cl)C(=O)C2)NS(=O)(=O)c1cccs1 |  |  |  |  | 56 |  |  | IC50 [8]: Active
O=C(/C=C/c1cccc2c1N(Cc1ccc(Cl)cc1Cl)C(=O)C2(F)F)NS(=O)(=O)c1cccs1 |  |  |  |  | 237 | Active | > 800 | IC50 [8]: Active
O=C(/C=C/c1cccc2c1N(Cc1ccc3ccccc3c1)C(=O)C2(F)F)NS(=O)(=O)c1cccs1 |  |  |  |  | 202 | Active | > 800 | IC50 [8]: Active
O=C(/C=C/c1cccc2c1N(Cc1ccc3ccccc3c1)C(=O)C2(F)F)NS(=O)(=O)c1cc(Cl)c(Cl)s1 | 20.8 | 79.3 | 71.8 | 80.7 | 11.6 | Active | > 800 | 
O=C(/C=C/c1cccc2c1N(Cc1ccc(Cl)cc1Cl)C(=O)C2)NS(=O)(=O)c1cc(Cl)c(Cl)s1 | 92.8 | 76.8 | 46.3 | 56.8 | 2.9 |  |  | remaining at 0.5 h [9]: 76.9%
O=C(/C=C/c1cccc2c1N(Cc1ccc(Cl)cc1Cl)C(=O)C2(F)F)NS(=O)(=O)c1cc(Cl)c(Cl)s1 | 64 | 94.4 | 94.8 | 100 | 3.8 | Active | > 800 | remaining at 0.5 h [9]: 67.3%; remaining at 0.5 h [10]: 83.3%
O=C(/C=C/c1cccc2c1N(Cc1ccc3ccccc3c1)C(=O)C21OCCO1)NS(=O)(=O)c1cccs1 | 679 |  |  |  | 13 |  |  | remaining at 0.5 h [11]: 37.8%
O=C(/C=C/c1cccc2c1N(Cc1ccc(Cl)cc1Cl)C(=O)C21OCCO1)NS(=O)(=O)c1cc(Cl)c(Cl)s1 |  |  |  |  | 3.8 |  |  | remaining at 0.5 h [11]: 28.4%; IC50 [8]: Active
CC1C(=O)N(Cc2ccc3ccccc3c2)c2c(/C=C/C(=O)NS(=O)(=O)c3cc(Cl)c(Cl)s3)cccc21 (centres undefined) | 3.2 | 48.2 | 8 | 67.7 | 4.4 |  |  | remaining at 0.5 h [10]: 67.7%; EC50 [7]: 2 nM
O=C(/C=C/c1cccc2c1N(Cc1ccc3ccccc3c1)C(=O)C2O)NS(=O)(=O)c1ccc(F)c(F)c1 (centres undefined) | 7.6 | 89.3 | 87.9 | 72.7 | 1.6 | Not Active |  | IC50 [12]: 2300 nM; inhibition (INH) [13]: Active; inhibition (INH) [14]: Active; IC50 [15]: > 20000 nM; IC50 [16]: > 20000 nM; inhibition (INH) [17]: Not Active; EC50 [7]: 87 nM; inhibition (INH) [18]: Not Active; IC50 [19]: > 20000 nM
O=C(/C=C/c1cccc2c1N(Cc1ccc3ccccc3c1)C(=O)C2)NS(=O)(=O)c1cc(Cl)c(Cl)s1 | 5.4 | 105 | 32.9 | 63.8 | 1.3 |  |  | remaining at 0.5 h [10]: 79.5%; EC50 [7]: 27 nM
CC1C(=O)N(Cc2ccc3ccccc3c2)c2c(/C=C/C(=O)NS(=O)(=O)c3cccs3)cccc21 (centres undefined) | 96.5 | 43.5 | 48 | 32.6 | 3.5 |  |  | remaining at 0.5 h [9]: 35.3%; remaining at 0.5 h [10]: 81.8%
O=C(/C=C/c1cccc2c1N(Cc1ccc3ccccc3c1)C(=O)C2O)NS(=O)(=O)c1cc(F)c(F)cc1F (centres undefined) | 9.4 | 95.6 | 99.7 | 73.5 | 0.6 | Not Active |  | IC50 [12]: 8700 nM; inhibition (INH) [13]: Active; inhibition (INH) [14]: Active; IC50 [15]: > 20000 nM; IC50 [16]: > 20000 nM; inhibition (INH) [17]: Not Active; EC50 [7]: 69 nM; inhibition (INH) [18]: Not Active; IC50 [19]: > 20000 nM
O=C(/C=C/c1cccc2c1N(Cc1ccc3ccccc3c1)C(=O)C2O)NS(=O)(=O)c1ccc(F)cc1 (centres undefined) | 19.4 | 97.7 | 103 | 83.4 | 0.9 | Not Active |  | IC50 [12]: 15100 nM; inhibition (INH) [13]: Active; inhibition (INH) [14]: Active; half-life [20]: 2.1 h; IC50 [15]: > 20000 nM; IC50 [16]: > 20000 nM; inhibition (INH) [17]: Not Active; EC50 [7]: 63 nM; inhibition (INH) [18]: Not Active; half-life [21]: 1.75 h; IC50 [19]: > 20000 nM

The next compounds have a lower IC50 [5] than those just listed; values first:

IC50 [1] [nM] | remaining at 0.5 h [2] [%] | remaining at 0.5 h [3] [%] | remaining at 0.5 h [4] [%] | IC50 [5] [nM] | inhibition (INH) [6] | IC50 [7] [nM] | SMILES | further results
5.6 | 74.6 | 77.4 | 60.6 | 0.2 | Active | > 800 | O=C(/C=C/c1cccc2c1N(Cc1ccc(Cl)cc1Cl)C(=O)C2(F)F)NS(=O)(=O)c1cc(F)c(F)cc1F | 
5.5 | 73.1 | 70.4 | 82.8 | 0.2 | Active | > 800 | O=C(/C=C/c1cccc2c1N(Cc1ccc(Cl)cc1Cl)C(=O)C2(F)F)NS(=O)(=O)c1ccc(Cl)c(Cl)c1 | 
4.5 | 79.4 | 62.1 | 41.3 | 0.3 | Active | > 800 | O=C(/C=C/c1cccc2c1N(Cc1ccc3ccccc3c1)C(=O)C2(F)F)NS(=O)(=O)c1ccc(Cl)c(Cl)c1 | 
1.9 | 64.5 | 21 | 21.6 | 0.1 | Active | > 800 | O=C(/C=C/c1cccc2c1N(Cc1ccc3ccccc3c1)C(=O)C2(F)F)NS(=O)(=O)c1cccc(Cl)c1 | 
7.7 | 66.6 | 62.2 | 31.2 | 0.2 | Active | > 800 | O=C(/C=C/c1cccc2c1N(Cc1ccc(Cl)cc1Cl)C(=O)C2(F)F)NS(=O)(=O)c1cccc(Cl)c1 | 
6.5 | 74.4 | 80.1 | 71 | 0.2 | Active | > 800 | O=C(/C=C/c1cccc2c1N(Cc1ccc(Cl)cc1Cl)C(=O)C2(F)F)NS(=O)(=O)c1ccc(F)c(F)c1 | 
5 | 68.1 | 45 | 47.1 | 0.2 | Active | > 800 | O=C(/C=C/c1cccc2c1N(Cc1ccc3ccccc3c1)C(=O)C2(F)F)NS(=O)(=O)c1ccc(F)c(F)c1 | 
9.3 | 68.8 | 54.2 | 47.9 | 0.3 | Active | > 800 | O=C(/C=C/c1cccc2c1N(Cc1ccc3ccccc3c1)C(=O)C2(F)F)NS(=O)(=O)c1cc(F)c(F)cc1F | 
